Assay results taken from ChEMBL document CHEMBL3414548, “Luotonin-A based quinazolinones cause apoptosis and senescence via HDAC inhibition and activation of tumor suppressor proteins in HeLa cells” (Eur J Med Chem, 2015).

Tested on: HeLa
Test: Cell cycle arrest in human HeLa cells assessed as accumulation at G0/G1 phase at 4 uM after 48 hrs by propidium iodide staining-based flow cytometric analysis (reference value: 62%)
Type: functional
Conditions: not given

Structure (SMILES) | Activity [%]
COc1cc2nc(C)n(-c3ccccc3Cn3cc(S)nn3)c(=O)c2cc1OC | 71
COc1cc2nc(C)n(-c3ccccc3Cn3cc(-c4ccc(C)cc4)nn3)c(=O)c2cc1OC | 72
COc1ccc2cc(-c3cn(Cc4ccccc4-n4c(C)nc5ccccc5c4=O)nn3)ccc2c1 | 73
Cc1nc2ccccc2c(=O)n1-c1ccccc1Cn1cc(S)nn1 | 71
COc1cc2nc(C)n(-c3ccccc3Cn3cc(-c4ccccn4)nn3)c(=O)c2cc1OC | 72

Tested on: K562
Test: Cytotoxicity against human K562 cells after 72 hrs by MTT assay
Type: functional, cell-based
Conditions: K562, 72 h
Method in brief: (§1)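 Cells were seeded at 1×10⁴ per well and preincubated 18 h at 37 °C, 5% CO₂. They were then exposed to 1–256 μM for 72 h with DMSO ≤0.25%. MTT was added for 2 h and formazan was solubilized in extraction buffer before reading OD at 570 nm. IC50 is mean ± SD of three independent experiments. HEK is the normal-cell line; cancer lines were grown in DMEM with 10% serum.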

Structure (SMILES) | IC50 [µM]
COc1cc2nc(C)n(-c3ccccc3Cn3cc(S)nn3)c(=O)c2cc1OC | 30.4
COc1cc2nc(C)n(-c3ccccc3Cn3cc(-c4ccc(C)cc4)nn3)c(=O)c2cc1OC | 28
COc1ccc2cc(-c3cn(Cc4ccccc4-n4c(C)nc5ccccc5c4=O)nn3)ccc2c1 | 19.5
Cc1nc2ccccc2c(=O)n1-c1ccccc1Cn1cc(S)nn1 | 26.2
COc1cc2nc(C)n(-c3ccccc3Cn3cc(-c4ccccn4)nn3)c(=O)c2cc1OC | 20.8

Tested on: HeLa
Test: Cytotoxicity against human HeLa cells after 72 hrs by MTT assay
Type: functional, cell-based
Conditions: not given
Method in brief: as §1

Structure (SMILES) | IC50 [µM]
COc1cc2nc(C)n(-c3ccccc3Cn3cc(S)nn3)c(=O)c2cc1OC | 10.5
COc1cc2nc(C)n(-c3ccccc3Cn3cc(-c4ccc(C)cc4)nn3)c(=O)c2cc1OC | 9.92
COc1ccc2cc(-c3cn(Cc4ccccc4-n4c(C)nc5ccccc5c4=O)nn3)ccc2c1 | 8.68
Cc1nc2ccccc2c(=O)n1-c1ccccc1Cn1cc(S)nn1 | 11
COc1cc2nc(C)n(-c3ccccc3Cn3cc(-c4ccccn4)nn3)c(=O)c2cc1OC | 10.6

Tested on: HeLa
Test: Cell cycle arrest in human HeLa cells assessed as accumulation at S phase at 4 uM after 48 hrs by propidium iodide staining-based flow cytometric analysis (reference value: 7%)
Type: functional
Conditions: not given

Structure (SMILES) | Activity [%]
COc1cc2nc(C)n(-c3ccccc3Cn3cc(S)nn3)c(=O)c2cc1OC | 6
COc1cc2nc(C)n(-c3ccccc3Cn3cc(-c4ccc(C)cc4)nn3)c(=O)c2cc1OC | 6
COc1ccc2cc(-c3cn(Cc4ccccc4-n4c(C)nc5ccccc5c4=O)nn3)ccc2c1 | 5
Cc1nc2ccccc2c(=O)n1-c1ccccc1Cn1cc(S)nn1 | 7
COc1cc2nc(C)n(-c3ccccc3Cn3cc(-c4ccccn4)nn3)c(=O)c2cc1OC | 7

Tested on: not listed separately
Test: Cytotoxicity against HEK cells after 72 hrs by MTT assay
Type: cell-based
Conditions: Homo sapiens, HEK293, 72 h
Method in brief: as §1

Structure (SMILES) | IC50 [µM]
COc1cc2nc(C)n(-c3ccccc3Cn3cc(S)nn3)c(=O)c2cc1OC | 214
COc1cc2nc(C)n(-c3ccccc3Cn3cc(-c4ccc(C)cc4)nn3)c(=O)c2cc1OC | 204
COc1ccc2cc(-c3cn(Cc4ccccc4-n4c(C)nc5ccccc5c4=O)nn3)ccc2c1 | 178
Cc1nc2ccccc2c(=O)n1-c1ccccc1Cn1cc(S)nn1 | 189
COc1cc2nc(C)n(-c3ccccc3Cn3cc(-c4ccccn4)nn3)c(=O)c2cc1OC | 252

Tested on: HeLa
Test: Cell cycle arrest in human HeLa cells assessed as accumulation at G2/M phase at 4 uM after 48 hrs by propidium iodide staining-based flow cytometric analysis (reference value: 19%)
Conditions: not given

Structure (SMILES) | Activity [%]
COc1cc2nc(C)n(-c3ccccc3Cn3cc(S)nn3)c(=O)c2cc1OC | 20
COc1cc2nc(C)n(-c3ccccc3Cn3cc(-c4ccc(C)cc4)nn3)c(=O)c2cc1OC | 17
COc1ccc2cc(-c3cn(Cc4ccccc4-n4c(C)nc5ccccc5c4=O)nn3)ccc2c1 | 17
Cc1nc2ccccc2c(=O)n1-c1ccccc1Cn1cc(S)nn1 | 21
COc1cc2nc(C)n(-c3ccccc3Cn3cc(-c4ccccn4)nn3)c(=O)c2cc1OC | 19

Tested on: HEK293
Test: Selectivity index, ratio of IC50 for HEK cells to IC50 for human K562 cells
Type: functional
Conditions: not given
Method in brief: (§2)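 Selectivity index is IC50 in normal HEK cells divided by IC50 in the cancer cell line.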

Structure (SMILES) | Ratio IC50
COc1cc2nc(C)n(-c3ccccc3Cn3cc(S)nn3)c(=O)c2cc1OC | 7.03
COc1cc2nc(C)n(-c3ccccc3Cn3cc(-c4ccc(C)cc4)nn3)c(=O)c2cc1OC | 7.28
COc1ccc2cc(-c3cn(Cc4ccccc4-n4c(C)nc5ccccc5c4=O)nn3)ccc2c1 | 9.11
Cc1nc2ccccc2c(=O)n1-c1ccccc1Cn1cc(S)nn1 | 7.2
COc1cc2nc(C)n(-c3ccccc3Cn3cc(-c4ccccn4)nn3)c(=O)c2cc1OC | 12.11

Tested on: HeLa
Test: Cell cycle arrest in human HeLa cells assessed as accumulation at G0 phase at 8 uM after 48 hrs by propidium iodide staining-based flow cytometric analysis (reference value: 3%)
Type: functional
Conditions: not given

Structure (SMILES) | Activity [%]
COc1cc2nc(C)n(-c3ccccc3Cn3cc(S)nn3)c(=O)c2cc1OC | 5
COc1cc2nc(C)n(-c3ccccc3Cn3cc(-c4ccc(C)cc4)nn3)c(=O)c2cc1OC | 5
COc1ccc2cc(-c3cn(Cc4ccccc4-n4c(C)nc5ccccc5c4=O)nn3)ccc2c1 | 5
Cc1nc2ccccc2c(=O)n1-c1ccccc1Cn1cc(S)nn1 | 4
COc1cc2nc(C)n(-c3ccccc3Cn3cc(-c4ccccn4)nn3)c(=O)c2cc1OC | 5

Tested on: HeLa
Test: Cell cycle arrest in human HeLa cells assessed as accumulation at S phase at 8 uM after 48 hrs by propidium iodide staining-based flow cytometric analysis (reference value: 10%)
Type: functional
Conditions: not given

Structure (SMILES) | Activity [%]
COc1cc2nc(C)n(-c3ccccc3Cn3cc(S)nn3)c(=O)c2cc1OC | 5
COc1cc2nc(C)n(-c3ccccc3Cn3cc(-c4ccc(C)cc4)nn3)c(=O)c2cc1OC | 7
COc1ccc2cc(-c3cn(Cc4ccccc4-n4c(C)nc5ccccc5c4=O)nn3)ccc2c1 | 5
Cc1nc2ccccc2c(=O)n1-c1ccccc1Cn1cc(S)nn1 | 6
COc1cc2nc(C)n(-c3ccccc3Cn3cc(-c4ccccn4)nn3)c(=O)c2cc1OC | 7

Tested on: HeLa
Test: Cell cycle arrest in human HeLa cells assessed as accumulation at G1 phase at 8 uM after 48 hrs by propidium iodide staining-based flow cytometric analysis (reference value: 68%)
Type: functional
Conditions: not given

Structure (SMILES) | Activity [%]
COc1cc2nc(C)n(-c3ccccc3Cn3cc(S)nn3)c(=O)c2cc1OC | 70
COc1cc2nc(C)n(-c3ccccc3Cn3cc(-c4ccc(C)cc4)nn3)c(=O)c2cc1OC | 71
COc1ccc2cc(-c3cn(Cc4ccccc4-n4c(C)nc5ccccc5c4=O)nn3)ccc2c1 | 72
Cc1nc2ccccc2c(=O)n1-c1ccccc1Cn1cc(S)nn1 | 69
COc1cc2nc(C)n(-c3ccccc3Cn3cc(-c4ccccn4)nn3)c(=O)c2cc1OC | 69

Tested on: HeLa
Test: Selectivity index, ratio of IC50 for HEK cells to IC50 for human HeLa cells
Type: functional
Conditions: not given
Method in brief: as §2

Structure (SMILES) | Ratio IC50
COc1cc2nc(C)n(-c3ccccc3Cn3cc(S)nn3)c(=O)c2cc1OC | 20.38
COc1cc2nc(C)n(-c3ccccc3Cn3cc(-c4ccc(C)cc4)nn3)c(=O)c2cc1OC | 20.56
COc1ccc2cc(-c3cn(Cc4ccccc4-n4c(C)nc5ccccc5c4=O)nn3)ccc2c1 | 20.5
Cc1nc2ccccc2c(=O)n1-c1ccccc1Cn1cc(S)nn1 | 17.22
COc1cc2nc(C)n(-c3ccccc3Cn3cc(-c4ccccn4)nn3)c(=O)c2cc1OC | 23.84

Tested on: HeLa
Test: Cell cycle arrest in human HeLa cells assessed as accumulation at G2/M phase at 4 uM after 48 hrs by propidium iodide staining-based flow cytometric analysis (reference value: 31%)
Type: functional
Conditions: not given

Structure (SMILES) | Activity [%]
COc1cc2nc(C)n(-c3ccccc3Cn3cc(S)nn3)c(=O)c2cc1OC | 23
COc1cc2nc(C)n(-c3ccccc3Cn3cc(-c4ccc(C)cc4)nn3)c(=O)c2cc1OC | 22
COc1ccc2cc(-c3cn(Cc4ccccc4-n4c(C)nc5ccccc5c4=O)nn3)ccc2c1 | 22
Cc1nc2ccccc2c(=O)n1-c1ccccc1Cn1cc(S)nn1 | 22
COc1cc2nc(C)n(-c3ccccc3Cn3cc(-c4ccccn4)nn3)c(=O)c2cc1OC | 22

Tested on: HEK293
Test: Selectivity index, ratio of IC50 for HEK cells to IC50 for human MCF7 cells
Type: functional
Conditions: not given
Method in brief: as §2

Structure (SMILES) | Ratio IC50
COc1cc2nc(C)n(-c3ccccc3Cn3cc(S)nn3)c(=O)c2cc1OC | 21.9
COc1cc2nc(C)n(-c3ccccc3Cn3cc(-c4ccc(C)cc4)nn3)c(=O)c2cc1OC | 14.16
COc1ccc2cc(-c3cn(Cc4ccccc4-n4c(C)nc5ccccc5c4=O)nn3)ccc2c1 | 20.41
Cc1nc2ccccc2c(=O)n1-c1ccccc1Cn1cc(S)nn1 | 12.61
COc1cc2nc(C)n(-c3ccccc3Cn3cc(-c4ccccn4)nn3)c(=O)c2cc1OC | 13.54

Tested on: MCF7
Test: Cytotoxicity against human MCF7 cells after 72 hrs by MTT assay
Type: functional, cell-based
Conditions: MCF7, 72 h
Method in brief: as §1

Structure (SMILES) | IC50 [µM]
COc1cc2nc(C)n(-c3ccccc3Cn3cc(S)nn3)c(=O)c2cc1OC | 9.77
COc1cc2nc(C)n(-c3ccccc3Cn3cc(-c4ccc(C)cc4)nn3)c(=O)c2cc1OC | 14.4
COc1ccc2cc(-c3cn(Cc4ccccc4-n4c(C)nc5ccccc5c4=O)nn3)ccc2c1 | 8.72
Cc1nc2ccccc2c(=O)n1-c1ccccc1Cn1cc(S)nn1 | 15
COc1cc2nc(C)n(-c3ccccc3Cn3cc(-c4ccccn4)nn3)c(=O)c2cc1OC | 18.6
